Laboratory results: paper PMC7981784 (Journal of medicinal chemistry, 2020)

Columns and labels:
MEIS1 gene expression [1] = conditions: single dose 50 mg/kg intravenous; previous study; cited from earlier work
HOXA9 gene expression [2] = conditions: single dose 50 mg/kg intravenous; previous study; cited from earlier work
HL60 (No MLL fusion) = test: Cell growth inhibition assay; format: cell-based, human; conditions: ratio of cell growth IC50 values
HOXA9 gene expression [3] = test: Pharmacodynamics in MV4; format: in vivo, mice; conditions: for effect in suppressing expression of HOXA9 gene: single intravenous dose 10 mg/kg, 24 hr, MV4;11 tumors in mice
Method in brief: (§1)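 Mice bearing subcutaneous MV4;11 xenografts received a single IV dose of vehicle or test compound: 10 mg/kg with tumors taken at 24 h, or 25 mg/kg with tumors taken at 6, 24 and 48 h; 3 mice per time point. Tumors were snap-frozen in liquid N2 and powdered. Total RNA was reverse-transcribed and HOXA9 and MEIS1 quantified by TaqMan real-time PCR. Comparative Ct method, normalized to GAPDH, expressed relative to vehicle.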

SCID mice = test: Tolerability studies in mice; format: in vivo
Method in brief: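 Female SCID mice, three per group, were dosed with test compound on days 1, 3 and 5 for one week. Mice were weighed and checked for clinical signs of toxicity. Weight loss greater than 10% was counted as toxic.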

MEIS1 gene expression [4] = test: Pharmacodynamics in MV4; format: in vivo, mice; conditions: single intravenous dose 25 mg/kg; 6, 24 and 48 h
Method in brief: as §1

MV4;11 xenograft tumor = test: In vivo antitumor efficacy in the MV4
Method in brief: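 Female C.B-17 SCID mice received 5 × 10^6 MV4;11 cells subcutaneously in the flank, in 1:1 PBS/Matrigel (final Matrigel 5 mg/mL). At tumor volumes of 60–140 mm3, mice were randomized into groups of 7. Test compound was given IV in 10% PEG 400:3% Cremophor EL:87% PBS at 10 or 25 mg/kg, every other day, 3 times per week, for 11 doses; controls got vehicle. Caliper volume = (A×B2)/2. Tumor volume and body weight were measured 2–3 times weekly during treatment and at least weekly afterwards.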

[5] = 25 mg/kg every other day (three times a week) for one week
[6] = intravenous 10 mg/kg every other day (three times a week) for one week

SMILES	cellular selectivity for MV4;11 and MOLM-13 cell lines over HL-60 cell line (HL60 (No MLL fusion))	effect in suppressing expression of HOXA9 gene (HOXA9 gene expression [3])	animal weight loss (SCID mice; [5])	tolerability (SCID mice; [6])	cellular selectivity for MLL leukemia cells over HL-60 (non-MLL leukemia cells) (HL60 (No MLL fusion))	other results
COC(=O)N[C@H]1CCC[C@@H]1[C@](C#N)(c1cccc(F)c1)C1CCN(CC2CN(c3ccc(S(=O)(=O)C4CN(C(=O)/C=C/CN(C)C)C4)cc3)C2)CC1 [Compound M-525]						suppression of MEIS1 gene expression in MV4;11 xenograft tumor tissue (MEIS1 gene expression [1]): strong suppression; suppression of HOXA9 gene expression in MV4;11 xenograft tumor tissue (HOXA9 gene expression [2]): strong suppression
COC(=O)N[C@H]1CCC[C@@H]1[C@](CN1CCC1)(c1cccc(F)c1)C1CCN(CC2CN(c3ccc(S(=O)(=O)C4CN(C(=O)/C=C/CN(C)C)C4)cc3)C2)CC1 [Compound 10, Methyl ((1S,2R)-2-((S)-2-(azetidin-1-yl)-1-(1-((1-(4-((1-((E)-4-(dimethylamino)but-2-enoyl)azetidin-3-yl)sulfonyl)phenyl)azetidin-3-yl)methyl)piperidin-4-yl)-1-(3-fluorophenyl)ethyl)cyclopentyl)carbamate]	> 300 times	significant but modest effect	> 10%	well tolerated		
COC(=O)N[C@H]1CCC[C@@H]1[C@](CN(C)C)(c1cccc(F)c1)C1CCN(CC2CN(c3ccc(S(=O)(=O)C4CN(C(=O)/C=C/CN(C)C)C4)cc3)C2)CC1 [Compound 9, Methyl ((1S,2R)-2-((S)-2-(dimethylamino)-1-(1-((1-(4-((1-((E)-4-(dimethylamino)but-2-enoyl)azetidin-3-yl)sulfonyl)phenyl)azetidin-3-yl)methyl)piperidin-4-yl)-1-(3-fluorophenyl)ethyl)cyclopentyl)carbamate]	> 300 times					
COC(=O)N[C@H]1CCC[C@@H]1[C@](CN1CCC1)(c1cccc(F)c1)C1CCN(CC2CN(c3ccc(S(=O)(=O)C4CN(C(=O)/C=C/CN5CCCC5)C4)cc3)C2)CC1 [Compound 15, Methyl ((1S,2R)-2-((S)-2-(azetidin-1-yl)-1-(3-fluorophenyl)-1-(1-((1-(4-((1-((E)-4-(pyrrolidin-1-yl)but-2-enoyl)azetidin-3-yl)sulfonyl)phenyl)azetidin-3-yl)methyl)piperidin-4-yl)ethyl)cyclopentyl)carbamate]		significant but modest effect	> 10%	well tolerated	> 200 fold	
COC(=O)N[C@H]1CCC[C@@H]1[C@](CN1CCC1)(c1cccc(F)c1)C1CCN(CC2CN(c3ccc(S(=O)(=O)C4CN(C(=O)/C=C/CN5CCCCC5)C4)cc3)C2)CC1 [Compound 16, Methyl ((1S,2R)-2-((S)-2-(azetidin-1-yl)-1-(3-fluorophenyl)-1-(1-((1-(4-((1-((E)-4-(piperidin-1-yl)but-2-enoyl)azetidin-3-yl)sulfonyl)phenyl)azetidin-3-yl)methyl)piperidin-4-yl)ethyl)cyclopentyl)carbamate]		significant but modest effect		well tolerated		suppression of MEIS1 gene expression in tumor tissue (MEIS1 gene expression [4]): effectively suppresses; effect on tumor growth over vehicle control (MV4;11 xenograft tumor; 10 mg/kg IV every other day, 3 times per week, 11 doses): no effect on tumor growth; body weight change and drug-related toxicity (MV4;11 xenograft tumor; 10 or 25 mg/kg IV, during and after treatment): no significant weight change; suppression of HOXA9 gene expression in tumor tissue (HOXA9 gene expression [3]; single intravenous dose 25 mg/kg, 6, 24 and 48 h): effectively suppresses; tolerability (SCID mice; [5]): well tolerated
COC(=O)N[C@H]1CCC[C@@H]1[C@](CN1CCC1)(c1cccc(F)c1)C1CCN(CC2CN(c3ccc(S(=O)(=O)C4CN(C(=O)/C=C/CN5CCC5)C4)cc3)C2)CC1 [Compound 14, Methyl ((1S,2R)-2-((S)-2-(azetidin-1-yl)-1-(1-((1-(4-((1-((E)-4-(azetidin-1-yl)but-2-enoyl)azetidin-3-yl)sulfonyl)phenyl)azetidin-3-yl)methyl)piperidin-4-yl)-1-(3-fluorophenyl)ethyl)cyclopentyl)carbamate]					> 700 fold	
